Eleven molecules from PubChem BioAssay AID602225 (Southern Research Specialized Biocontainment Screening …, 2012) can be followed below.

Inconclusive results are not listed. Activity calls are given as the source filed them.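 How the source made its calls: active means viability below 80% at one or more tested concentrations, meaning the compound is toxic to the cells; inconclusive means replicate runs disagree on whether viability fell below 80%; inactive means viability of 80% or more at every dose.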

One experiment deals with Vero E6 viability, CellTiter-Glo luminescence, 72 h. The experiment can be described thus: Vero E6 cell cytotoxicity, dose response, cytotoxicity control for PfM18AAP inhibitor project, set 2 (AID 602225).
Settings: not given
Summed up: (§1)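 Material: Vero E6 cells. Dosing: 10-point dose series in 2-fold dilution steps. Incubation: 72 h compound treatment, 37 °C. Detection: CellTiter-Glo luminescence measurement of viable cells. Evaluation: % viability and fitted CC50.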
For the molecule `COc1ccc(CCNc2c3ccccc3nc3ccccc23)cc1OC`, the CC50 (commonly the concentration that lowers cell viability or growth by half) was 13.9 µM.
Still for that read-out and setting: in the case of `COc1ccc(CCN(C)c2c3ccccc3nc3ccccc23)cc1OC` it was 27.8 µM; in that of `Oc1ccc(CCNc2c3ccccc3nc3ccccc23)cc1O`, 30.9 µM.
The same measure, in the same setting: as for `COc1ccc(CCNC(c2ccccc2)c2ccccc2)cc1OC`, the figure is 32.6 µM.
Still for that read-out and setting: in the case of `CCc1ccc(NC(=O)Cc2nc(-c3ccc(O)c(O)c3)cs2)cc1` it was 28.7 µM.

System in a further experiment: not listed separately
The description is as above. To be noted: Vero E6 viability, CellTiter-Glo luminescence, 72 h; at 50 µM (top of the series). Summed up:
as §1
Background: Cellular ATP, detected with luciferase, serves as a proxy for viable cell number.
For `COc1ccc(CCCN2CCN(C)CC2)cc1OC`, the viability (usually a read-out of living cells in per cent, often relative to untreated cells) was 100% (inactive).
Consider `CN1CCN(CCCc2ccc(O)c(O)c2)CC1`, for which the viability was 93.4% (inactive).
On to `CN1CCN(c2nc(-c3ccc(O)c(O)c3)cs2)CC1`, for which the viability was 102% (inactive).
Turning to `Oc1ccc(CCNc2ccnc3ccccc23)cc1O`, the viability was 100% (inactive).
Regarding `CN1CCN(CCc2ccc(O)c(O)c2)CC1`, the viability was 103% (inactive).
For the molecule `Oc1ccc(-c2csc(Nc3ncccn3)n2)cc1O`, the viability is 90.7% (inactive).
